Bioassay records from PubChem BioAssay.
hIAP act: increases human intestinal alkaline phosphatase activity. 330,000 compounds, 0.16% hits. purified human IAP, CDP-Star luminescence, 30 min; active compounds read high; 1 = vehicle-only enzyme, 0 = enzyme-free background. activation factor at 10 µM. AID 2524;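 active = activation factor of the enzyme at least 2-fold when tested at 20 µM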
Target sequence (P09923 whole entry, looked up): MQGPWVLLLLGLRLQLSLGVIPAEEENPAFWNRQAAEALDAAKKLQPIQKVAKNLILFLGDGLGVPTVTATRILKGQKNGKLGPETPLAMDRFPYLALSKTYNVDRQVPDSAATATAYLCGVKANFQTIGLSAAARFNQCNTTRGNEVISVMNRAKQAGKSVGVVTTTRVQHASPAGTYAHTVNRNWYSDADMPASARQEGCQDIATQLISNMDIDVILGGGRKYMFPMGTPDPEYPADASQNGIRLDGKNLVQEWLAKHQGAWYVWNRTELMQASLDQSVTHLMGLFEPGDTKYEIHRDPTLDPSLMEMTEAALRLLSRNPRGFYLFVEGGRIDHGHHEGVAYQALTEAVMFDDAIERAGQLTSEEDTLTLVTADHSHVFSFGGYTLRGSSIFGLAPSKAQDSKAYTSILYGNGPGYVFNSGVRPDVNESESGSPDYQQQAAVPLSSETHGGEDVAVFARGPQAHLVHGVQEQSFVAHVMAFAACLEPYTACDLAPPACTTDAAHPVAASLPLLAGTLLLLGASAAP
mIAP block: mouse IAP inhibition; purified mouse IAP, CDP-Star luminescence, 30 min; inhibition, % at 10 µM; 330,000 compounds, 0.2% hits; AID 2806;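 active = inhibition of at least 40% at 10 µM in the primary screen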
mIAP act: increases mouse intestinal alkaline phosphatase activity; muIAP, CDP-Star luminescence, 30 min; active compounds read high; 1 = vehicle-only enzyme signal, 0 = enzyme-free wells; activation factor at 10 µM; 330,000 compounds, 0.24% hits;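 active = activation factor of at least 2 at 20 µM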
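System: mouse IAP enzyme. Reagent: CDP-Star chemiluminescent phosphatase substrate. Benchmarks: DMSO wells, no-enzyme wells. Times: 30 min enzyme-substrate-compound incubation at room temperature. Detection: luminescence from enzymatic CDP-Star hydrolysis. Doses: test compounds delivered from DMSO solution.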
bIAP inhibitor: intestinal alkaline phosphatase (bovine) inhibition. purified bovine IAP, CDP-star luminescence, 30 min. inhibition, % at 20 µM. 190,000 tested, under 10 active. AID 1019;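 active = over 50% inhibition of intestinal alkaline phosphatase at 20 µM in the single-dose screen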
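Incubation: 30 min reaction at room temperature / Material: purified bovine intestinal alkaline phosphatase (IAP) enzyme / Input: enzyme at 1/65,000,000 dilution / Dosing: 20 µM single dose / Signal: CDP-star luminescence signal / Reagent: CDP-star chemiluminescent phosphatase substrate, 30 µM final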
hIAP inh: blocks human intestinal alkaline phosphatase; 330,000 compounds, 0.12% hits; purified IAP, CDP-Star luminescence, 30 min; inhibition, % at 10 µM; AID 2544;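 active = inhibition reaching a set limit with compound at 10 µM in the primary screen, cut at about 35% in these data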
bIAP activator: intestinal alkaline phosphatase (bovine) activation; purified bovine IAP, CDP-star luminescence, 30 min; active compounds read high; fold of DMSO-control signal, blank-subtracted; activation factor at 20 µM; 200,000 compounds, 0.17% hits; AID 1016;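 active = activation factor of 2 or more at 20 µM, a signal rise over negative controls twice the positive control's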
Of the large screens only hits and unclear results are named; the others gave an inactive call. Rows were chosen to be rich in hits. Some 0.79% of all compounds tested hit in one or more screens of this group.

CCOC(=O)Cc1csc(NS(=O)(=O)c2ccc(SC)cc2)n1	none
O=C(Nc1ccccc1C(=O)NC(Cc1ccccc1)C(=O)NC1CCCCCC1)c1ccccc1 (stereo not given)	mIAP act 2.3
COC(=O)c1ccc(NC(=S)NCCC2=CCCCC2)cc1	mIAP act 2.5
Cc1cc(OCC(=O)N2CCOCC2)ccc1NC(=O)c1ccccc1C	none (no result: bIAP inhibitor, bIAP activator)
COc1ccc(CC(=O)N2CCCC2)c(OC)c1	none (no result: bIAP inhibitor, bIAP activator)
O=C(Cc1ccc(Cl)cc1)Nc1cccc(S(=O)(=O)N2CCCCC2)c1	mIAP act 2.1 (no result: bIAP inhibitor, bIAP activator)
CCC(NC(=O)Nc1cc(OC)c(OC)c(OC)c1)(C(F)(F)F)C(F)(F)F	mIAP act 2.1
O=C(Nc1cccc2cccnc12)c1ccc2c(c1)OCCO2	none
O=C(CSCc1cnn(-c2ccccc2)c1-n1cccc1)NCc1cccnc1	none
O=C(CSc1ccccn1)Nc1cccc2ccccc12	mIAP block 68
O=C(Nc1cc2c(cc1Br)OCCO2)c1ccco1	none
CCCCN(C(=O)c1ccc(N(C)S(=O)(=O)c2ccc(C)cc2)cc1)c1c(N)n(CCCC)c(=O)[nH]c1=O	none (no result: bIAP inhibitor, bIAP activator)
S=C(Nc1ccc(Cl)c(Cl)c1)NC1CCCCC1	mIAP act 3.2
CCOC(=O)c1ccc(NC(=S)NCc2ccc(F)cc2)cc1	mIAP act 2.3 (no result: bIAP inhibitor, bIAP activator)
CC1CC(C)(C)NCCNC(C)CC(C)(C)NCCN1 (stereo not given)	bIAP activator 2.8
O=C(NC1CCSc2ccccc21)c1cccc(OC(F)F)c1 (stereo not given)	none (no result: bIAP inhibitor, bIAP activator)
CSc1ccc(/C=N/Nc2nc(C)cc(=O)[nH]2)cc1	none
Cn1c(=O)c2c(nc(N/N=C/c3cccs3)n2C)n(C)c1=O	none (no result: bIAP inhibitor, bIAP activator)
Cc1ccccc1OCC(=O)Nc1c2c(nn1C(C)(C)C)CS(=O)(=O)C2	none (no result: bIAP inhibitor, bIAP activator)
N#Cc1c(NC(=O)CSc2ncnc3sccc23)oc(-c2ccco2)c1-c1ccco1	mIAP block 70
CCc1ccc(-c2cc(C(=O)N/N=C/c3ccccn3)[nH]n2)cc1	none
Cn1c(=O)c2c(nc(N/N=C/c3ccco3)n2C)n(C)c1=O	bIAP activator 2.1
CC1(C)CSC(=NCCc2ccccc2)N1	none (no result: bIAP inhibitor, bIAP activator)
O=C(CCCOc1ccccc1)Nc1ccc(S(=O)(=O)Nc2ccccn2)cc1	none
Cc1ccc(N2C(=O)C3C(C2=O)N2C(c4cccs4)C4C(=O)N(c5ccc(C)cc5)C(=O)C4N2C3c2cccs2)cc1 (stereo not given)	none
COc1ccc(CCNC(=O)c2cc(-c3ccc(Cl)c(Cl)c3)oc2C)cc1	mIAP act 3.4
CSc1ccccc1NC(=O)COC(=O)Cn1cc(C(F)(F)F)ccc1=O	none (no result: bIAP inhibitor, bIAP activator)
CCCCn1c(N)c(N(CCOC)C(=O)c2cccc(S(=O)(=O)N(CC)c3ccccc3)c2)c(=O)[nH]c1=O	none (no result: bIAP inhibitor, bIAP activator)
CC(C)N1CCN(Cc2coc3ccccc3c2=O)CC1CCO (stereo not given)	none
Cc1c(Cl)cccc1NC(=S)NCc1ccccc1Cl	mIAP act 2.7
C#CCOCCOCCOCCNc1nc(N2CCN(C(=O)[C@H]([C@@H](C)CC)n3cc(CCCN=C(N)N)nn3)CC2)nc(N2CCN(C(=O)[C@H]([C@@H](C)CC)n3cc(CCCN=C(N)N)nn3)CC2)n1	none
c1ccc(CNc2c3c(nc4ncnn24)CCCC3)nc1	bIAP activator 4.8
Cc1cc(C(=O)OCC(=O)Nc2ccccc2[N+](=O)[O-])c2ccccc2n1	bIAP activator 2.1
Cc1ccc(-n2nnnc2SCC(=O)Nc2ccc(N3CCN(C)CC3)cc2)c(C)c1	none (no result: bIAP inhibitor, bIAP activator)
COc1ccc(NC(=O)Nc2ccc3c(c2)C(=O)N([C@@H](C)CO)C[C@@H](C)[C@@H](CN(C)S(=O)(=O)c2cccs2)O3)cc1	mIAP act 3.1 (no result: bIAP inhibitor, bIAP activator)
Cn1c(N=Nc2ccccc2)nc2ccccc21	none (no result: bIAP inhibitor)
COCCN(C(=O)Cc1cccs1)C(C(=O)NCc1ccc(OC)cc1)c1ccc(C(C)C)cc1 (stereo not given)	bIAP activator 2.1
COC(=O)c1ccc(NC(=S)NCCc2ccccc2C)cc1	mIAP act 2
CC(Cc1cccs1)NC(=O)Nc1ccc(Cl)c(Cl)c1 (stereo not given)	mIAP act 4 (no result: bIAP inhibitor)
CCOC(=O)c1sc(NC(=O)Nc2ccccc2)cc1C	none
O=C(NCc1ccccc1)NCC12CC3CC(CC(C3)C1)C2	mIAP act 2.1
O=C(NCc1ccco1)c1sc(=S)n2c1[nH]c(=O)c1ccccc12	mIAP block 40
CCOC(=O)CSc1nnc(Cc2ccccc2)n1-c1ccc(C)cc1	none
CC(=O)Nc1ccc(C2=NN(c3ccccc3)C(c3ccccc3)C2)cc1 (stereo not given)	mIAP act 2.3 (no result: bIAP inhibitor, bIAP activator)
O=C(Nc1cccc(-c2nc3ccccc3o2)c1)c1ccc(N2C(=O)C3C4C=CC(C4)C3C2=O)cc1 (stereo not given)	none
O=C(CN1CCN(C(=O)C2CCCO2)CC1)Nc1cc(Cl)ccc1Cl (stereo not given)	none (no result: bIAP inhibitor, bIAP activator)
O=[N+]([O-])C1=CC=C2C(=NC3(CCCCC3)N2O)C1=NCCc1ccccc1	none
CCOc1cccc(/C=C2\NC(=S)N(c3ccccc3)C2=O)c1O	none (no result: bIAP inhibitor, bIAP activator)
C#CCOCCOCCOCCNc1nc(N2CCN(C(=O)CCCCCCCCCCNC(=O)[C@H](CCC(=O)O)n3cc(CCCCCN)nn3)CC2)nc(N2CCN(C(=O)CCCCCCCCCCNC(=O)[C@@H]([C@H](C)O)n3cc(C)nn3)CC2)n1	none (no result: bIAP inhibitor, bIAP activator)
CCOC(=O)c1ccc(NC(=O)Nc2ccc(F)cc2)cc1	mIAP act 2.54
CCOc1ccc(NC(=O)Nc2ccc3c(c2)N(C)C(=O)CS3)cc1	mIAP act 2.3
CC(C)CNC(=S)Nc1ccc(Oc2ccccc2)cc1	mIAP act 2.2
Cc1cc(/C=N/n2cnnc2)c(C)n1-c1ccc(OCc2ccc(Cl)cc2Cl)cc1	bIAP activator 2.5
Cc1nc2ccccn2c1C(=O)CSc1ccccc1	none
O=S(=O)(c1ccc(NC(=S)NCCC(c2ccccc2)c2ccccc2)cc1)N1CCOCC1	mIAP act 2.1
Cc1ccc(CCNC(=O)C2CCC(=O)N(CC3CCCCC3)C2)cc1 (stereo not given)	none (no result: bIAP inhibitor, bIAP activator)
CCOC(=O)c1c(NC(=S)NNS(=O)(=O)c2ccc(Br)cc2)sc2c1CCCCC2	none (no result: bIAP inhibitor, bIAP activator)
CN(C(=O)C1CC1)C1CCS(=O)(=O)C1 (stereo not given)	none (no result: bIAP inhibitor, bIAP activator)
CCOC(=O)c1cccc(NC(=O)Nc2ccc(OCC)cc2)c1	mIAP act 2.91
COCC(C)NS(=O)(=O)c1ccc(C(=O)NC(Cc2ccccc2)c2ccccc2)cc1 (stereo not given)	mIAP act 2.1 (no result: bIAP inhibitor, bIAP activator)
C[C@H](CO)N1C[C@H](C)[C@@H](CN(C)C(=O)Nc2ccccc2)Oc2ccc(NC(=O)Nc3ccc(C(F)(F)F)cc3)cc2C1=O	none (no result: bIAP inhibitor, bIAP activator)
O=C(Nc1ccccc1)Nc1nc(-c2ccc(F)c(F)c2)cs1	mIAP act 2.47 (no result: bIAP inhibitor, bIAP activator)
COc1c(-c2ccc(O)cc2)oc2cc(O)cc(O)c2c1=O	none (no result: bIAP inhibitor, bIAP activator)
Cc1ccc(C(C)C)c(OCCNC(=S)Nc2cccc3ccccc23)c1	mIAP act 2.3
